Measured values reported in ChEMBL document CHEMBL1158155, “Novel hexacyclic camptothecin derivatives. Part 1: synthesis and cytotoxicity of camptothecins with an A-ring fused 1,3-oxazine ring” (Bioorg Med Chem Lett, 2008).

How the values were obtained:
Type in all cases: functional, cell-based
HepG2 = assay: Cytotoxicity against human HepG2 cells after 4 days by MTT assay; conditions: HepG2, 96 h
Summary of the method: (§1)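 Panel of nine human cancer lines tested in parallel: BXPC-3 (pancreatic), NCI-446 (lung), MCF-7 (breast), HEPG-2 (liver), A549 (lung), A2780 (ovarian), Bel7402 (liver), HT-29 (colon), and KB (epidermoid carcinoma of nasopharynx). Cells were exposed for 4 days of incubation, viability was read by MTT, and values were expressed as the doses required for the response.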

A2780 = assay: Cytotoxicity against human A2780 cells after 4 days by MTT assay; conditions: A2780, 96 h; summary of the method: as §1
HT-29 = assay: Cytotoxicity against human HT29 cells after 4 days by MTT assay; conditions: HT-29, 96 h; summary of the method: as §1
BXPC-3 = assay: Cytotoxicity against human BXPC3 cells after 4 days by MTT assay; conditions: BXPC-3, 96 h; summary of the method: as §1
A549 = assay: Cytotoxicity against human A549 cells after 4 days by MTT assay; conditions: A549, 96 h; summary of the method: as §1
MCF7 = assay: Cytotoxicity against human MCF7 cells after 4 days by MTT assay; conditions: MCF7, 96 h; summary of the method: as §1
Bel-7402 = assay: Cytotoxicity against human BEL-7402 cells after 4 days by MTT assay; conditions: Bel-7402, 96 h; summary of the method: as §1
KB = assay: Cytotoxicity against human KB cells after 4 days by MTT assay; conditions: 96 h; summary of the method: as §1
[1] = Cytotoxicity against human NCI446 cells after 4 days by MTT assay; conditions: NCI446, 96 h; summary of the method: as §1

SMILES	IC50 (HepG2)	IC50 (A2780)	IC50 (HT-29)	IC50 (BXPC-3)	IC50 (A549)	IC50 (MCF7)	IC50 (Bel-7402)	IC50 (KB)	IC50 [1]
CC[C@@]1(O)C(=O)OCc2c1cc1n(c2=O)Cc2cc3c4c(ccc3nc2-1)OCN(c1ccc(F)c(Cl)c1)C4	180 nM	3100 nM	1130 nM	920 nM	560 nM	9510 nM	3060 nM	620 nM	
CC[C@@]1(O)C(=O)OCc2c1cc1n(c2=O)Cc2cc3c4c(ccc3nc2-1)OCN(C)C4	640 nM	530 nM	690 nM	480 nM	410 nM	4520 nM	1670 nM	670 nM	37300 nM
CC[C@@]1(O)C(=O)OCc2c1cc1n(c2=O)Cc2cc3c4c(ccc3nc2-1)OCN(Cc1ccc(F)cc1)C4	140 nM	11600 nM	1190 nM	1730 nM	120 nM	650 nM	5220 nM	60 nM	43200 nM
CC[C@@]1(O)C(=O)OCc2c1cc1n(c2=O)Cc2cc3c4c(ccc3nc2-1)OCN(c1ccc(Cl)cc1)C4	170 nM	820 nM	210 nM	510 nM	310 nM	5000 nM	16300 nM	230 nM	
CC[C@@]1(O)C(=O)OCc2c1cc1n(c2=O)Cc2cc3c(CN(C)C)c(O)ccc3nc2-1 [TOPOTECAN]		3350 nM	880 nM	620 nM	220 nM	1200 nM	3130 nM	220 nM	10100 nM
CCCN1COc2ccc3nc4c(cc3c2C1)Cn1c-4cc2c(c1=O)COC(=O)[C@]2(O)CC	10 nM	90 nM	180 nM	150 nM	110 nM		1430 nM	670 nM	3900 nM
CC[C@@]1(O)C(=O)OCc2c1cc1n(c2=O)Cc2cc3c4c(ccc3nc2-1)OCN(Cc1ccc(OC)cc1)C4	1470 nM	17600 nM	1680 nM	1240 nM	30 nM		9580 nM	80 nM	56800 nM
CCCCN1COc2ccc3nc4c(cc3c2C1)Cn1c-4cc2c(c1=O)COC(=O)[C@]2(O)CC	350 nM	3190 nM	130 nM	970 nM	200 nM	550 nM	4010 nM	90 nM	10100 nM
CC[C@@]1(O)C(=O)OCc2c1cc1n(c2=O)Cc2cc3c4c(ccc3nc2-1)OCN(c1ccccc1)C4	30 nM	3430 nM	480 nM	190 nM	770 nM	2750 nM	7130 nM	670 nM	
CC[C@@]1(O)C(=O)OCc2c1cc1n(c2=O)Cc2cc3c4c(ccc3nc2-1)OCN(c1cccc(C)c1)C4	930 nM	850 nM	340 nM	580 nM	420 nM		5430 nM	40 nM	7030 nM
CC[C@@]1(O)C(=O)OCc2c1cc1n(c2=O)Cc2cc3c4c(ccc3nc2-1)OCN(c1ccc(F)cc1F)C4	550 nM	2070 nM	620 nM	1570 nM	390 nM	4480 nM	4700 nM	660 nM	
CC[C@@]1(O)C(=O)OCc2c1cc1n(c2=O)Cc2cc3c4c(ccc3nc2-1)OCN(Cc1ccccc1)C4	110 nM	910 nM	100 nM	210 nM	80 nM	1600 nM	1580 nM	40 nM	6230 nM
CC[C@@]1(O)C(=O)OCc2c1cc1n(c2=O)Cc2cc3c4c(ccc3nc2-1)OCN(c1ccc(C)cc1)C4		2160 nM	530 nM	2050 nM	570 nM	1640 nM	3860 nM	340 nM	9390 nM
CC[C@@]1(O)C(=O)OCc2c1cc1n(c2=O)Cc2cc3ccccc3nc2-1 [CAMPTOTHECIN]	130 nM	200 nM	90 nM	240 nM	10 nM	200 nM	170 nM	3 nM	3280 nM
CC[C@@]1(O)C(=O)OCc2c1cc1n(c2=O)Cc2cc3c4c(ccc3nc2-1)OCN(c1ccccc1Cl)C4		4100 nM	1050 nM	890 nM	450 nM	2000 nM	15200 nM	330 nM	19200 nM
CC[C@@]1(O)C(=O)OCc2c1cc1n(c2=O)Cc2cc3c4c(ccc3nc2-1)OCN(c1ccccc1C)C4	180 nM	4260 nM	220 nM	530 nM	1210 nM		6000 nM	60 nM	1140 nM
CCN1COc2ccc3nc4c(cc3c2C1)Cn1c-4cc2c(c1=O)COC(=O)[C@]2(O)CC	50 nM	120 nM	140 nM	190 nM	160 nM	210 nM	810 nM	120 nM	230 nM
CC[C@@]1(O)C(=O)OCc2c1cc1n(c2=O)Cc2cc3c4c(ccc3nc2-1)OCN(c1ccccc1OC)C4	130 nM	2990 nM	310 nM	3340 nM	720 nM	1400 nM	2230 nM	290 nM	
CC[C@@]1(O)C(=O)OCc2c1cc1n(c2=O)Cc2cc3c4c(ccc3nc2-1)OCN(c1ccc(OC)cc1)C4	120 nM	1120 nM	310 nM	420 nM	270 nM		4990 nM	230 nM	14400 nM
CC[C@@]1(O)C(=O)OCc2c1cc1n(c2=O)Cc2cc3c4c(ccc3nc2-1)OCN(c1ccc(F)c(F)c1F)C4		1070 nM	620 nM	120 nM	280 nM	2590 nM	13100 nM	280 nM	
